Test [1] concerns Staphylococcus aureus. Briefly: Antibacterial activity against Staphylococcus aureus ATCC 6538 after 7 hrs by Alamar Blue assay. The test is classed as functional. The following applies: ATCC 6538, 7 h. An outline of the steps: (§1)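 Strains kept in 20% glycerol at −80 °C, grown in MHB 12 h at 37 °C with shaking at 150 rpm, then adjusted to 1 × 10^5 CFU/mL in MHB. Suspension held Alamar Blue (8% v/v) and 2-fold diluted compound in DMSO (4% v/v), final 1.562–100 μg/mL, in triplicate. Incubated 7 h at 37 °C in the dark. MIC is the lowest concentration whose well stays blue.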

In test [2] the test system is Bacillus cereus. Briefly: Antibacterial activity against Bacillus cereus CMCC 63302 after 7 hrs by Alamar Blue assay. In kind it is functional. The following applies: CMCC 63302, 7 h. In a few lines:
as §1
(The colour change of resazurin is a common sign of viable cells or microbes.)

Test [3] deals with A549. Briefly: Cytotoxicity against human A549 cells assessed as inhibition of cell growth after 72 hrs by MTT assay. In kind it is functional, cell-based. The following applies: A549, 72 h. In a few lines: (§2)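 Cells grown in RPMI-1640 with 10% FBS at 37 °C under 5% CO2, seeded at 5 × 10^4 cells/mL and allowed about 24 h to attach. Medium was replaced and compound in DMSO added at final 0.016–50 μg/mL (5-fold steps), in quadruplicate, for 72 h. MTT was then given for 4 h, formazan dissolved in DMSO and OD read at 570 nm. IC50 obtained by nonlinear logistic regression.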
A general note: Tetrazolium assays rely on reduction of a dye to a coloured formazan, in cell work by metabolically active cells.

For test [4], the system named is Salmonella typhimurium. Nature of the test: Antibacterial activity against Salmonella typhimurium CMCC 50115 after 7 hrs by Alamar Blue assay. The test is classed as functional, organism-based. The following applies: Salmonella enterica subsp. enterica serovar Typhimurium. An outline of the steps:
as §1

Test [5] deals with Shigella dysenteriae. Nature of the test: Antibacterial activity against Shigella dysenteriae CMCC 51252 after 7 hrs by Alamar Blue assay. The test is classed as functional, organism-based.
For test [6], the system named is Escherichia coli. Briefly: Antibacterial activity against Escherichia coli ATCC 8739 after 7 hrs by Alamar Blue assay. In kind it is functional, organism-based. In a few lines:
as §1

The test system of test [7] is HepG2. Nature of the test: Cytotoxicity against human HepG2 cells assessed as inhibition of cell growth after 72 hrs by MTT assay. The following applies: HepG2, 72 h. The test is classed as functional, cell-based. In a few lines:
as §2

Test [8] has as its system HeLa. Briefly: Cytotoxicity against human HeLa cells assessed as inhibition of cell growth after 72 hrs by MTT assay. The test is classed as functional, cell-based. In a few lines: as §2

Each structure is given as a SMILES string. In brackets after ≈: the same amount, converted by molar mass. Activity calls are given as the source filed them. The calls are words filed in the database; no cut-off is given here.

By MIC is commonly meant the least concentration at which growth counts as inhibited. One may read the IC50 as the point on the concentration scale where inhibition reaches its midpoint. As for `C=C1CC[C@H]2[C@](C)(COC(C)=O)CCC[C@]2(C)[C@H]1C[C@]12O[C@H]1[C@H](O)C(CO)=CC2=O`, the minimal inhibitory concentration (MIC) was 100 µg/mL (≈ 239 µM) in test [1] and > 100 µg/mL in test [2]. Also, the IC50 in test [3] was found to be 29.4 µM; in test [7] it was 37.8 µM; in test [8] it was 19.2 µM. Also, the MIC entry in test [4], in test [5] and in test [6] was “inactive” each time.
For the molecule `C=C1CC[C@H]2[C@](C)(CO)CCC[C@]2(C)[C@H]1C[C@]12O[C@H]1[C@@H](O)C(CO)=CC2=O`, the MIC in test [1] worked out at 50 µg/mL (≈ 133 µM); in test [2], 100 µg/mL (≈ 266 µM). Besides, the IC50 came to 39.8 µM in test [3], 48.5 µM in test [7] and 29.3 µM in test [8]. Further, the MIC result in test [4], in test [5] and in test [6] was “inactive” each time.
With `CC(C)(O/N=C(\C(=O)N[C@@H]1C(=O)N2C(C(=O)[O-])=C(C[n+]3ccccc3)CS[C@H]12)c1csc(N)n1)C(=O)O` [CEFTAZIDIME], the minimum inhibitory concentration (MIC) in test [1] was determined as 12.5 µg/mL (≈ 22.9 µM).
As to `C=C1CC[C@H]2[C@](C)(CO)CCC[C@]2(C)[C@H]1C[C@]12O[C@H]1[C@@H](O)C(CO)=C(Cl)C2=O`, the minimal inhibitory concentration (MIC) was found to be 12.5 µg/mL (≈ 30.4 µM) in test [1] and 25 µg/mL (≈ 60.8 µM) in test [2]. Moreover, the IC50 in test [3] was determined as 8 µM; in test [7], 15.2 µM; in test [8], 7.9 µM. Moreover, the MIC entry in test [4], in test [5] and in test [6] was “inactive” each time.
On to `C=C1CC[C@H]2[C@](C)(CO)CCC[C@]2(C)[C@H]1C[C@@]12O[C@@H]1[C@@H](O)C(CO)=CC2=O`, for which the minimal inhibitory concentration (MIC) in test [1] worked out at 50 µg/mL (≈ 133 µM); in test [2] it was 100 µg/mL (≈ 266 µM). The concentration for half-maximal inhibition (IC50) in test [3] amounted to 41.5 µM; in test [7], 34.2 µM; in test [8] it was 35.9 µM. For the same molecule, the MIC result in test [4], in test [5] and in test [6] was “inactive” in each case.
As for `NC[C@H]1O[C@H](O[C@H]2[C@H](O)[C@@H](O[C@H]3O[C@H](CO)[C@@H](O)[C@H](N)[C@H]3O)[C@H](N)C[C@@H]2N)[C@H](O)[C@@H](O)[C@@H]1O` [KANAMYCIN], in test [2], the minimum inhibitory concentration (MIC) was 6.25 µg/mL (≈ 12.9 µM).
On to `COc1cccc2c1C(=O)c1c(O)c3c(c(O)c1C2=O)C[C@@](O)(C(=O)CO)C[C@@H]3O[C@H]1C[C@H](N)[C@H](O)[C@H](C)O1` [DOXORUBICIN], for which the figures for the half-maximal inhibitory concentration (IC50) in test [3] and in test [8] were 0.69 µM and 0.47 µM, respectively.
As to `C[C@@]1(CO)CCC[C@]2(C)[C@H]3C[C@@]45O[C@@H]4C(=O)[C@]4(CO)O[C@@H]4[C@]5(O)CC3=CC[C@@H]12` [HYMENOPSIN B], the MIC in test [1] and in test [2] was > 100 µg/mL each time. For the same molecule, the IC50 turned out to be 1.3 µM in test [3], 3.2 µM in test [7] and 4.5 µM in test [8]. In addition, the MIC result in test [4], in test [5] and in test [6] was “inactive” in each case.
Take `C=C1CC[C@H]2[C@](C)(CO)CCC[C@]2(C)[C@H]1CC1=C(O)C(=O)[C@](O)(CO)[C@H](O)[C@H]1O`: the MIC in test [1] and in test [2] was > 100 µg/mL in each case. The half-inhibitory concentration (IC50) in test [3], in test [7] and in test [8] was > 50 µM in each case. Moreover, the MIC entry in test [4], in test [5] and in test [6] was “inactive” each time.
`C=C1CC[C@H]2[C@](C)(COC(C)=O)CCC[C@]2(C)[C@H]1C[C@@]12O[C@@H]1[C@@H](O)C(CO)=CC2=O`: the minimum inhibitory concentration (MIC) was 50 µg/mL (≈ 119 µM) in test [1] and > 100 µg/mL in test [2]. Further, the concentration for half-maximal inhibition (IC50) in test [3] came to 18 µM; in test [7], 27.8 µM; in test [8], 19.6 µM. Further, the MIC result in test [4], in test [5] and in test [6] was “inactive” throughout.

The values are drawn from ChEMBL document CHEMBL3352204, “Cytotoxic and Antibacterial Quinone Sesquiterpenes from a Myrothecium Fungus” (J Nat Prod, 2014).
